The values that follow come from ChEMBL document CHEMBL2440037, “GluK1 antagonists from 6-(carboxy)phenyl decahydroisoquinoline derivatives. SAR and evaluation of a prodrug strategy for oral efficacy in pain models” (Bioorg Med Chem Lett, 2013).

Usually Ki stands for the equilibrium dissociation constant of an inhibitor or competing ligand from its target. Read a high Ki as weaker binding. Usually AUC(0-inf) stands for total exposure, with the tail of the curve extrapolated. A high value points to high exposure. In general, bioavailability refers to dose-corrected exposure relative to a reference, in per cent. In general, Cmax refers to the highest concentration seen after dosing. A word on the Tmax: it is the time from dosing to the highest level.

In data set [1] the target is Glutamate receptor ionotropic, kainate 1 (Homo sapiens, UniProt P39086). Kind of data set: Binding affinity to GluK1 receptor (unknown origin).
Glutamate receptor ionotropic, kainate 1, sequence (P39086 whole entry): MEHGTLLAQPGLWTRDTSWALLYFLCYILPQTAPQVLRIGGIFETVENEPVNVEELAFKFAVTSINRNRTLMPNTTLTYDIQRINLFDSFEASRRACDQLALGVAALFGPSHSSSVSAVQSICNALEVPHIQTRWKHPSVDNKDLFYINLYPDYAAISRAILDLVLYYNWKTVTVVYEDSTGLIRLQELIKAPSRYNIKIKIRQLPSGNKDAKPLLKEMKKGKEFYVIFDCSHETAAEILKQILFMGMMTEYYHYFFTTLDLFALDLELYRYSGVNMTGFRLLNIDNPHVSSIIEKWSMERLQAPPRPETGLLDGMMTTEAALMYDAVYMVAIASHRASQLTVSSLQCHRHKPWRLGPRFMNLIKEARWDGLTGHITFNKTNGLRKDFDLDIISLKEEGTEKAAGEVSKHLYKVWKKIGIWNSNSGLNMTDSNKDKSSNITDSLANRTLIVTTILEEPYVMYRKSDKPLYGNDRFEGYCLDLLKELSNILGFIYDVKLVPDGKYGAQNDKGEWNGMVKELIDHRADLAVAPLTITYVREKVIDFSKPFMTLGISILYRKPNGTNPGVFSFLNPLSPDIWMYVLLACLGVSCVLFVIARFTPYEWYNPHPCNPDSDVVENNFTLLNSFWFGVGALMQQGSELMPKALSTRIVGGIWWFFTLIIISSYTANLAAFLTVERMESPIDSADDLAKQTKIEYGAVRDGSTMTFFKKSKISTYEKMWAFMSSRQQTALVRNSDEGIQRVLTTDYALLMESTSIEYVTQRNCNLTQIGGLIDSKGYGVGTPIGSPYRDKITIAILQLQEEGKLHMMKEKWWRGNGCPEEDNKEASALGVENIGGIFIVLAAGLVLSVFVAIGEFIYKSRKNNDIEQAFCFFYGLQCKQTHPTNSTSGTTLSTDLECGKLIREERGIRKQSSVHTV
For a further data set, the target named is Glutamate receptor 2 (Homo sapiens, UniProt P42262). Briefly: Binding affinity to GluA2 receptor (unknown origin).
Glutamate receptor 2, sequence (P42262 whole entry): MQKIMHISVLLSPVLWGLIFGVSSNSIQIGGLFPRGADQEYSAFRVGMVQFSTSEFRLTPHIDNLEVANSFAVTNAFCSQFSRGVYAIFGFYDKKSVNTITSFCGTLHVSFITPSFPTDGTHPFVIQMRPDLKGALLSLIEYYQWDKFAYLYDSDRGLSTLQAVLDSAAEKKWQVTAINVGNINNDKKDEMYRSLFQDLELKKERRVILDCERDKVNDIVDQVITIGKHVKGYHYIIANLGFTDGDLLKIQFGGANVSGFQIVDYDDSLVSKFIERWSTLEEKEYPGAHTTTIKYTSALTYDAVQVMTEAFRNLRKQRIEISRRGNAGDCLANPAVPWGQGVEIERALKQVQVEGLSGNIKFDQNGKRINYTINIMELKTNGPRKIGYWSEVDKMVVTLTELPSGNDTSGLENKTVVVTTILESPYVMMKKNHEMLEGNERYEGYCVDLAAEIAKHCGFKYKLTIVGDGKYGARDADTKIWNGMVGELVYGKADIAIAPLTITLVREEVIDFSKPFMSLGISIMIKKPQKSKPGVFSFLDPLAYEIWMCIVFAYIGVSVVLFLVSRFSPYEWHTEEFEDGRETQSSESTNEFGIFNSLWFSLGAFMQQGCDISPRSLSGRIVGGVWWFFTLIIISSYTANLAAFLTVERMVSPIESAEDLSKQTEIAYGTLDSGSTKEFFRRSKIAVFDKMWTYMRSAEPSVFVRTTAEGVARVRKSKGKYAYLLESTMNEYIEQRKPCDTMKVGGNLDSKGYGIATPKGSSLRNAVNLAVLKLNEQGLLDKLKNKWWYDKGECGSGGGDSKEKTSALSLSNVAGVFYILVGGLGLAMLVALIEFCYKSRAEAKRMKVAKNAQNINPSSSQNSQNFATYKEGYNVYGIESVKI
Data set [2] has as its system Rattus norvegicus. Briefly: Neurotoxicity in po dosed rat assessed as sedative effect by rotorod test. Format: toxicity, organism-based. The note with it: in vivo. The method in brief: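 Rotorod test in rats for sedative or ataxic effects; amino acid given p.o. as diethyl ester hydrochloride salt at several doses, N = 8, vehicle controls N = 8; minimal effective dose (MED) reported.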
On the technique in general: In the rotarod test animals must keep their balance on a rotating rod.

In data set [3] the test system is Rattus norvegicus. Kind of data set: Antihyperalgesic activity against carrageenan-induced thermal hyperalgesia in po dosed rat. Format: functional. The note with it: read-out: MED. The method in brief: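 Rat carrageenan-induced thermal hyperalgesia; amino acid given p.o. as diethyl ester hydrochloride salt at several doses, N = 6 per group; vehicle controls N = 6. Reported as minimal effective dose (MED).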

A short description of data set [4]: AUC (0 to infinity) in Fischer rat at 30 mg/kg, po. Format: ADME, organism-based. Further details: time infinity, dose 30 mg/kg, route oral. The note with it: plasma. The method in brief:
(§1)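 Fischer rats; amino acid dosed orally as diethyl ester hydrochloride salt, 30 mg/kg (one entry at 10 mg/kg), three rats per time point. Amino acid plasma levels measured: AUC 0 to infinity, Cmax as maximum observed concentration, Tmax as time at Cmax. %F is amino acid exposure after oral ester dosing relative to the amino acid given iv.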

The nature of data set [5]: Oral bioavailability in Fischer rat at 30 mg/kg. As to conditions: in vivo. It is filed as ADME, organism-based. The method in brief:
as §1

A short description of data set [6]: Cmax in Fischer rat at 30 mg/kg, po. It is filed as ADME, organism-based. As to conditions: in vivo. Also on record: dose 30 mg/kg, route oral. The procedure, abridged: as §1
Data set [7] concerns Rattus norvegicus. Briefly: Analgesic activity in rat assessed as reversal of formalin-induced pain at 30 mg/kg, po. It is filed as functional. The method in brief:
(§2)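 Rat formalin pain model; amino acid given p.o. as diethyl ester hydrochloride salt at 30 mg/kg (one entry at 100 mg/kg), N = 8–9; vehicle controls N = 8–12. Read-out is % reversal of formalin-induced pain.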

Data set [8] can be described thus: Tmax in Fischer rat at 30 mg/kg, po. Format: ADME, organism-based. Further details: dose 30 mg/kg, route oral. As to conditions: in vivo. The method in brief:
as §1

The nature of data set [9]: AUC (0 to infinity) in Fischer rat at 10 mg/kg, po. It is filed as ADME, organism-based. Also on record: time infinity, dose 10 mg/kg, route oral. As to conditions: plasma. The procedure, abridged: as §1
The nature of data set [10]: Tmax in Fischer rat at 10 mg/kg, po. Format: ADME, organism-based. Also on record: dose 10 mg/kg, route oral. The note with it: in vivo. The procedure, abridged:
as §1

The nature of data set [11]: Oral bioavailability in Fischer rat at 10 mg/kg. Format: ADME, organism-based. As to conditions: in vivo. The method in brief:
as §1

Data set [12] in a line: Cmax in Fischer rat at 10 mg/kg, po. As to conditions: in vivo. Further details: dose 10 mg/kg, route oral. It is filed as ADME, organism-based. The method in brief:
as §1

Data set [13] relates to Rattus norvegicus. Kind of data set: Analgesic activity in rat assessed as reversal of formalin-induced pain at 100 mg/kg, po. Format: functional. The procedure, abridged:
as §2

With `O=C(O)c1c(F)cccc1O[C@H]1CC[C@H]2CN[C@H](C(=O)O)C[C@H]2C1`, the Ki in [1] is 9.7 µM; on Glutamate receptor 2, 93 µM.
For `O=C(O)c1ccccc1C[C@H]1CC[C@H]2CN[C@H](C(=O)O)C[C@H]2C1` the same measures were 67 µM and 29600 µM.
In the case of `O=C(O)c1cccc(S[C@H]2CC[C@H]3CN[C@H](C(=O)O)C[C@H]3C2)c1`, the Ki at Glutamate receptor 2 is 9 µM.
For the compound `CCOC(=O)c1ccccc1O[C@H]1CC[C@H]2CN[C@H](C(=O)OCC)C[C@H]2C1.Cl`, the MED in the data set on Rattus norvegicus [2] was over 30 mg/kg. Also, in the data set on Rattus norvegicus [3], the minimal effective dose turned out to be 10 mg/kg. In addition, in data set [4], the AUC(0-inf) is 24700 ng·h/mL. Moreover, the bioavailability in data set [5] is 75.3%. For the same compound, in data set [6], the highest level (Cmax) was 9200 ng/mL. The Activity in the data set with Rattus norvegicus [7] is recorded as 21.8%. In addition, in data set [8], the Tmax was found to be 30 min.
With `Cc1ccc(O[C@H]2CC[C@H]3CN[C@H](C(=O)O)C[C@H]3C2)c(C(=O)O)c1`, the figures for the Ki (in [1]; on Glutamate receptor 2) were 9.9 µM and 107 µM, respectively.
The like results for `O=C(O)c1ccc(Cl)cc1S[C@H]1CC[C@H]2CN[C@H](C(=O)O)C[C@H]2C1` were, in that order, 1.3 µM and 22 µM.
For `O=C(O)c1ccc(S[C@H]2CC[C@H]3CN[C@H](C(=O)O)C[C@H]3C2)cc1` the same measures were 19 µM and 418 µM.
The like results for `O=C(O)c1ccccc1S[C@H]1CC[C@H]2CN[C@H](C(=O)O)C[C@H]2C1` were, in that order, 0.8 µM and 15 µM.
Turning to `COc1ccc(C(=O)O)c(O[C@H]2CC[C@H]3CN[C@H](C(=O)O)C[C@H]3C2)c1`, the Ki in [1] is 6.2 µM; on Glutamate receptor 2 it was 111 µM.
For `O=C(O)c1cc(Cl)ccc1O[C@H]1CC[C@H]2CN[C@H](C(=O)O)C[C@H]2C1` the same measures were 1.5 µM and 19 µM.
In data set [9], `Cl.O=C(O)c1ccc(C[C@H]2CC[C@H]3CN[C@H](C(=O)O)C[C@H]3C2)cc1` yielded an AUC(0-inf) of 1510 ng·h/mL. In addition, the Tmax in data set [10] is 60 min. The compound further came in with a bioavailability in [11] of 62.5%. This compound also displayed a Cmax in data set [12] of 539 ng/mL. This compound returned a Ki at Glutamate receptor 2 of 553 µM.
`O=C(O)c1ccc(O[C@H]2CC[C@H]3CN[C@H](C(=O)O)C[C@H]3C2)cc1`: the Ki came out at 267 µM in [1] and 913 µM at Glutamate receptor 2.
The like results for `O=C(O)c1cc(-c2ccccc2)ccc1O[C@H]1CC[C@H]2CN[C@H](C(=O)O)C[C@H]2C1` were, in that order, 11 µM and 172 µM.
For `O=C(O)c1ccccc1O[C@H]1CC[C@H]2CN[C@H](C(=O)O)C[C@H]2C1` the same measures were 2.3 µM and 70 µM.
As to `O=C(O)c1ccc(N[C@H]2CC[C@H]3CN[C@H](C(=O)O)C[C@H]3C2)cc1`, the Ki at Glutamate receptor 2 was 1420 µM.
Turning to `Cc1ccc(C(=O)O)c(O[C@H]2CC[C@H]3CN[C@H](C(=O)O)C[C@H]3C2)c1`, the values for the Ki (in [1]; at Glutamate receptor 2) were 5.9 µM and 89 µM, respectively.
As to `CCOC(=O)c1ccccc1S[C@H]1CC[C@H]2CN[C@H](C(=O)OCC)C[C@H]2C1.Cl`, the MED in the data set on Rattus norvegicus [2] was over 100 mg/kg. Moreover, the minimal effective dose in the data set on Rattus norvegicus [3] is 10 mg/kg. Further, in the data set on Rattus norvegicus [13], the Activity is 49.4%. This compound also showed an AUC(0-inf) in data set [4] of 7530 ng·h/mL. In [5], the bioavailability was determined as 38.8%. Besides, in [6], the concentration peaked (Cmax) at 2980 ng/mL. Moreover, the Tmax in data set [8] was found to be 30 min.
With `COc1ccc(O[C@H]2CC[C@H]3CN[C@H](C(=O)O)C[C@H]3C2)c(C(=O)O)c1`, the Ki in data set [1] was determined as 19 µM; at Glutamate receptor 2, 87 µM.
Consider `Cc1cccc(C(=O)O)c1O[C@H]1CC[C@H]2CN[C@H](C(=O)O)C[C@H]2C1`, for which the Ki was 228 µM in data set [1] and 818 µM at Glutamate receptor 2.
For `O=C(O)c1cccc(C[C@H]2CC[C@H]3CN[C@H](C(=O)O)C[C@H]3C2)c1` the same measures were 16 µM and 149 µM.
The like results for `O=C(O)c1cccc(Cl)c1O[C@H]1CC[C@H]2CN[C@H](C(=O)O)C[C@H]2C1` were, in that order, 316 µM and 1470 µM.
For `CCOC(=O)c1ccc(Cl)cc1O[C@H]1CC[C@H]2CN[C@H](C(=O)OCC)C[C@H]2C1.Cl`, the MED in the data set on Rattus norvegicus [2] is over 30 mg/kg. Further, in the data set on Rattus norvegicus [3], the minimal effective dose is over 10 mg/kg. The AUC(0-inf) in [4] worked out at 9190 ng·h/mL. The compound further had a bioavailability in data set [5] of 32.9%. Besides, in data set [6], the Cmax stood at 6450 ng/mL. Also, the Activity in the data set on Rattus norvegicus [7] was determined as 14.9%. Also, the Tmax in data set [8] came out at 30 min.
Consider `CCOC(=O)c1ccc(-c2ccccc2)cc1O[C@H]1CC[C@H]2CN[C@H](C(=O)OCC)C[C@H]2C1.Cl`, for which the AUC(0-inf) in [4] came to 7230 ng·h/mL. Further, in data set [5], the bioavailability came to 22.2%. This compound displayed a Cmax in data set [6] of 2700 ng/mL. Also, the Tmax in data set [8] amounted to 60 min.
For the compound `O=C(O)c1cccc(N[C@H]2CC[C@H]3CN[C@H](C(=O)O)C[C@H]3C2)c1`, the figures for the Ki (in data set [1]; at Glutamate receptor 2) were 8 µM and 238 µM, respectively.
As for `CCOC(=O)c1ccc(C[C@H]2CC[C@H]3CN[C@H](C(=O)OCC)C[C@H]3C2)cc1.Cl`, the MED in the data set on Rattus norvegicus [2] is over 30 mg/kg. For the same compound, the minimal effective dose with Rattus norvegicus [3] stood at 10 mg/kg. In addition, in the data set on Rattus norvegicus [7], the Activity is on record as 13.4%.
Regarding `O=C(O)c1cc(Cl)ccc1S[C@H]1CC[C@H]2CN[C@H](C(=O)O)C[C@H]2C1`, the Ki in data set [1] is 3.7 µM; on Glutamate receptor 2 it was 42 µM.
For `O=C(O)c1cc(Cl)ccc1N[C@H]1CC[C@H]2CN[C@H](C(=O)O)C[C@H]2C1` the same measures were 3.6 µM and 3.3 µM.
For `O=C(O)c1ccc(Cl)cc1O[C@H]1CC[C@H]2CN[C@H](C(=O)O)C[C@H]2C1` the same measures were 2.1 µM and 151 µM.
In turn, `O=C(O)c1ccccc1N[C@H]1CC[C@H]2CN[C@H](C(=O)O)C[C@H]2C1` came in with a Ki on Glutamate receptor 2 of 77 µM.
Consider `O=C(O)c1ccc(-c2ccccc2)cc1O[C@H]1CC[C@H]2CN[C@H](C(=O)O)C[C@H]2C1`, for which the inhibitory constant (Ki) was determined as 0.5 µM in data set [1] and 8.8 µM on Glutamate receptor 2.
For `O=C(O)c1cccc(O[C@H]2CC[C@H]3CN[C@H](C(=O)O)C[C@H]3C2)c1` the same measures were 6 µM and 44 µM.
